Measured values from ChEMBL document CHEMBL1142124, “Antimicrobial prenylated anthracene derivatives from the leaves of Harungana madagascariensis” (2007).
Activity calls are given as the source filed them. No cut-off for these calls is given here.

How the values were obtained:
[Chlorella] fusca [1] = Antimicrobial activity against Chlorella fusca at 1 ug/uL by agar diffusion assay; type: functional, organism-based; conditions: Scenedesmus fuscus
Outline: (§1)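 Filter-disk agar diffusion. 50 µL of test solution is applied to a sterile 9 mm disk, and the disk is air-dried. Disks sit on an agar medium suited to each organism, and the plate is sprayed with a suspension of that organism. Incubation is at 28 °C overnight. The radius of the inhibition zone is read in mm.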

[Chlorella] fusca [2] = Antimicrobial activity against Chlorella fusca at 5 ug/uL by agar diffusion assay; type: functional; conditions: for Activity: Scenedesmus fuscus; outline: as §1
Priestia megaterium [3] = assay: Antibacterial activity against Bacillus megaterium at 5 ug/uL by agar diffusion assay; type: functional; outline: as §1
Microbotryum violaceum [4] = assay: Antimicrobial activity against Micobotryum violaceum at 1 ug/uL by agar diffusion assay; type: functional, organism-based; outline: as §1
Microbotryum violaceum [5] = assay: Antimicrobial activity against Micobotryum violaceum at 5 ug/uL by agar diffusion assay; type: functional; outline: as §1
Priestia megaterium [6] = assay: Antibacterial activity against Bacillus megaterium at 1 ug/uL by agar diffusion assay; type: functional; outline: as §1

SMILES	Activity ([Chlorella] fusca [1])	Activity ([Chlorella] fusca [2])	Activity (Priestia megaterium [3])	Activity (Microbotryum violaceum [4])	Activity (Microbotryum violaceum [5])	Activity (Priestia megaterium [6])	inhibition zone (IZ) ([Chlorella] fusca [2]) [mm]	inhibition zone (IZ) (Priestia megaterium [3]) [mm]	inhibition zone (IZ) (Microbotryum violaceum [5]) [mm]	inhibition zone (IZ) (Priestia megaterium [6]) [mm]
CC(C)=CCc1c(C)c2c3c(c1O)C(=O)c1c(O)cc4c(c1[C@]31O[C@H](C2)C(C)(C)O1)C=CC(C)(C)O4	inactive	inactive	inactive	inactive	inactive	inactive	–	–	–	–
O=c1c2cc(O)ccc2oc2cccc(O)c12	inactive	–	–	inactive	–	–	10	12	12	9
CC(C)=CCc1c(C)cc(O)c2c(O)c3c(cc12)[C@]1(CC=C(C)C)C[C@H](O)C(C)(C)[C@@H](C3=O)C1=O [HARUNMADAGASCARIN D]	inactive	inactive	–	inactive	inactive	inactive	–	10	–	–
COC1c2c(CC=C(C)C)c(C)cc(O)c2C(=O)c2c(O)cc3c(c21)CC(C(C)(C)O)O3 (stereo not given) [KENGANTHRANOL C]	inactive	inactive	–	inactive	inactive	–	–	10	–	6
CC(C)=CCc1c(C)c(CC=C(C)C)c2c(c1O)C(=O)c1c(O)cc(O)c(CC=C(C)C)c1C2	inactive	inactive	inactive	inactive	inactive	inactive	–	–	–	–
